Test results taken from ChEMBL document CHEMBL3351454, “Design, synthesis, antimicrobial evaluation and molecular docking studies of some new thiophene, pyrazole and pyridone derivatives bearing sulfisoxazole moiety” (2014).
≈ marks a conversion by molar mass, not a printed value. Calls of active or inactive are those of the source. No cut-off for these calls is given here.

How the values were obtained:
Assay type in all cases: functional
[1] = test system: Escherichia coli; assay: Antimicrobial activity against Escherichia coli RCMB 010052 assessed as inhibition zone at 5 mg/ml after 24 hrs; conditions: RCMB 010052, 24 h, read-out: IZ
Summary of the method: (§1)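 Agar diffusion on nutrient agar seeded with 10^6 CFU/mL bacteria. Filter-paper disks were loaded with 100 µL of a 5 mg/mL compound solution in DMF, with a DMF-only control. Incubation was 37 °C for 24 h. Inhibition zone in mm (mean ± SD, triplicate plates) was measured beyond the 6 mm diameter.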

[2] = test system: Proteus vulgaris; assay: Antimicrobial activity against Proteus vulgaris RCMB 010085 assessed as absence of turbidity after 24 hrs
Summary of the method: (§2)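 Broth microdilution in Müller–Hinton broth. DMF stocks at 1000 µg/mL were diluted in broth to give twofold serial dilutions over 500–0.007 µg/mL. Bacterial inoculum was about 10^6 CFU/mL in 96-well plates, sealed and incubated at 37 °C for 24 h in a humid chamber. MIC was taken as the lowest concentration with no visible turbidity. DMF and uninoculated-medium controls were included. Only compounds giving zones >10 mm were tested.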

[3] = test system: Staphylococcus epidermidis; assay: Antimicrobial activity against Staphylococcus epidermidis RCMB 010024 assessed as inhibition zone at 5 mg/ml after 24 hrs; conditions: RCMB 010024, 24 h, read-out: IZ; summary of the method: as §1
[4] = test system: Proteus vulgaris; assay: Antimicrobial activity against Proteus vulgaris RCMB 010085 assessed as inhibition zone at 5 mg/ml after 24 hrs; conditions: for zone of inhibition at 5000 µg/mL: RCMB 010085, 24 h, read-out: IZ; summary of the method: as §1
[5] = test system: Geotrichum candidum; assay: Antifungal activity against Geotrichum candidum RCMB 05097 assessed as inhibition zone at 5 mg/ml after 48 hrs; conditions: RCMB 05097, 48 h, read-out: IZ
Summary of the method: (§3)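 Disk diffusion on nutrient agar seeded with 10^4 CFU/mL fungus. Sterile filter-paper disks carried 100 µL of a 5 mg/mL DMF solution, and DMF alone served as control. Plates were incubated at 25 °C for 48 h. Mean inhibition zone in mm ± SD was read beyond the 6 mm diameter, in triplicate.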

[6] = test system: Aspergillus fumigatus; assay: Antifungal activity against Aspergillus fumigatus RCMB 02568 assessed as inhibition zone at 5 mg/ml after 48 hrs; conditions: RCMB 02568, 48 h, read-out: IZ; summary of the method: as §3
[7] = test system: Syncephalastrum racemosum; assay: Antifungal activity against Syncephalastrum racemosum RCMB 05922 assessed as absence of turbidity after 48 hrs; conditions: RCMB 05922, 48 h
[8] = test system: Klebsiella pneumoniae; assay: Antimicrobial activity against Klebsiella pneumoniae RCMB 010093 assessed as inhibition zone at 5 mg/ml after 24 hrs; conditions: RCMB 010093, 24 h, read-out: IZ; summary of the method: as §1
[9] = test system: Streptococcus pneumoniae; assay: Antimicrobial activity against Streptococcus pneumoniae RCMB 010010 assessed as inhibition zone at 5 mg/ml after 24 hrs; conditions: RCMB 010010, 24 h, read-out: IZ; summary of the method: as §1
[10] = test system: Staphylococcus epidermidis; assay: Antimicrobial activity against Staphylococcus epidermidis RCMB 010024 assessed as absence of turbidity after 24 hrs; conditions: RCMB 010024, 24 h; summary of the method: as §2
[11] = test system: Bacillus subtilis; assay: Antimicrobial activity against Bacillis subtilis RCMB 010067 assessed as absence of turbidity after 24 hrs; conditions: RCMB 010067, 24 h; summary of the method: as §2
[12] = test system: Escherichia coli; assay: Antimicrobial activity against Escherichia coli RCMB 010052 assessed as absence of turbidity after 24 hrs; conditions: RCMB 010052, 24 h; summary of the method: as §2
[13] = test system: Geotrichum candidum; assay: Antifungal activity against Geotrichum candidum RCMB 05097 assessed as absence of turbidity after 48 hrs; conditions: RCMB 05097, 48 h
Summary of the method: as §2, with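 “Sabouraud liquid medium.” for “Müller–Hinton broth.”, “Fungal” for “Bacterial”, “10^4” for “10^6”, “25” for “37”, “48” for “24”, “included.” for “included. Only compounds giving zones >10 mm were tested.”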

[14] = test system: Syncephalastrum racemosum; assay: Antifungal activity against Syncephalastrum racemosum RCMB 05922 assessed as inhibition zone at 5 mg/ml after 48 hrs; conditions: RCMB 05922, 48 h, read-out: IZ
[15] = test system: Aspergillus fumigatus; assay: Antifungal activity against Aspergillus fumigatus RCMB 02568 assessed as absence of turbidity after 48 hrs; conditions: RCMB 02568, 48 h
Summary of the method: as §2, with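 “Sabouraud liquid medium.” for “Müller–Hinton broth.”, “Fungal” for “Bacterial”, “10^4” for “10^6”, “25” for “37”, “48” for “24”, “included.” for “included. Only compounds giving zones >10 mm were tested.”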

[16] = test system: Bacillus subtilis; assay: Antimicrobial activity against Bacillis subtilis RCMB 010067 assessed as inhibition zone at 5 mg/ml after 24 hrs; conditions: RCMB 010067, 24 h, read-out: IZ; summary of the method: as §1
[17] = test system: Klebsiella pneumoniae; assay: Antimicrobial activity against Klebsiella pneumoniae RCMB 010093 assessed as absence of turbidity after 24 hrs; conditions: RCMB 010093, 24 h; summary of the method: as §2
[18] = test system: Streptococcus pneumoniae; assay: Antimicrobial activity against Streptococcus pneumoniae RCMB 010010 assessed as absence of turbidity after 24 hrs; conditions: RCMB 010010, 24 h; summary of the method: as §2

MIC ([2]; RCMB 010085, 24 h) [µg/mL] | MIC [7] [µg/mL] | MIC [10] [µg/mL] | MIC [11] [µg/mL] | MIC [12] [µg/mL] | MIC [13] [µg/mL] | MIC [15] [µg/mL] | MIC [17] [µg/mL] | MIC [18] [µg/mL] | MIC [2] | SMILES | zone of inhibition at 5000 µg/mL [1] [mm] | zone of inhibition at 5000 µg/mL [3] [mm] | zone of inhibition at 5000 µg/mL [4] [mm] | zone of inhibition at 5000 µg/mL [5] [mm] | zone of inhibition at 5000 µg/mL [6] [mm] | zone of inhibition at 5000 µg/mL [8] [mm] | zone of inhibition at 5000 µg/mL [9] [mm] | zone of inhibition at 5000 µg/mL [14] [mm] | zone of inhibition at 5000 µg/mL [16] [mm] | Activity [4]
15.6 (≈ 26.7 µM) | 0.007 (≈ 0.012 µM) | 0.98 (≈ 1.68 µM) | 0.24 (≈ 0.411 µM) | 0.007 (≈ 0.012 µM) | 0.12 (≈ 0.206 µM) | 0.06 (≈ 0.103 µM) | 0.98 (≈ 1.68 µM) | 0.98 (≈ 1.68 µM) |  | CC(=O)c1sc(NC23CC4CC(CC(C4)C2)C3)c(C(=O)Nc2ccc(S(=O)(=O)Nc3onc(C)c3C)cc2)c1N | 29.9 | 20.9 | 17.4 | 24.6 | 25.3 | 20.3 | 21.6 | 26.9 | 22.9 | 
3.9 (≈ 8.41 µM) | 62.5 (≈ 135 µM) | 7.81 (≈ 16.8 µM) | 3.9 (≈ 8.41 µM) | 15.6 (≈ 33.7 µM) | 31.2 (≈ 67.4 µM) | 62.5 (≈ 135 µM) | 15.6 (≈ 33.7 µM) | 16.6 (≈ 35.9 µM) |  | CNc1sc(C(C)=O)c(N)c1C(=O)Nc1ccc(S(=O)(=O)Nc2onc(C)c2C)cc1 | 17.1 | 18.7 | 18.2 | 16.4 | 15.8 | 16.9 | 16.6 | 14.1 | 19.1 | 
1.95 (≈ 4.04 µM) | 0.12 (≈ 0.249 µM) | 3.9 (≈ 8.08 µM) | 1.95 (≈ 4.04 µM) | 7.81 (≈ 16.2 µM) | 125 (≈ 259 µM) | 0.03 (≈ 0.0622 µM) | 15.6 (≈ 32.4 µM) | 0.49 (≈ 1.02 µM) |  | COc1ccc(-c2[nH]nc(N)c2C(=O)Nc2ccc(S(=O)(=O)Nc3onc(C)c3C)cc2)cc1 | 17.8 | 18.9 | 19.6 | 13.6 | 26.1 | 17.1 | 22 | 24.4 | 20.4 | 
0.98 (≈ 1.13 µM) | 3.9 (≈ 4.49 µM) | 0.12 (≈ 0.138 µM) | 0.007 (≈ 0.00806 µM) | 0.24 (≈ 0.276 µM) | 0.03 (≈ 0.0346 µM) | 0.49 (≈ 0.564 µM) | 0.03 (≈ 0.0346 µM) | 0.06 (≈ 0.0691 µM) |  | CC(=O)OC[C@H]1O[C@@H](Sc2c(C#N)c(-c3ccc(Cl)cc3)c(C#N)c(=O)n2-c2ccc(S(=O)(=O)Nc3onc(C)c3C)cc2)[C@H](OC(C)=O)[C@@H](OC(C)=O)[C@@H]1OC(C)=O | 23.2 | 24.2 | 21.2 | 25.8 | 22.3 | 25.8 | 25.1 | 20.3 | 29.8 | 
 | 0.98 (≈ 2 µM) | 3.9 (≈ 7.97 µM) | 0.12 (≈ 0.245 µM) | 7.81 (≈ 16 µM) | 0.49 (≈ 1 µM) | 0.98 (≈ 2 µM) | 3.9 (≈ 7.97 µM) | 0.98 (≈ 2 µM) | inactive | C=CCNc1sc(C(C)=O)c(N)c1C(=O)Nc1ccc(S(=O)(=O)Nc2onc(C)c2C)cc1 | 18.3 | 19.3 |  | 21.9 | 20.6 | 18.9 | 20.6 | 21.1 | 23.7 | inactive
1.85 (≈ 4.64 µM) | 1.95 (≈ 4.89 µM) | 0.98 (≈ 2.46 µM) | 0.06 (≈ 0.151 µM) | 0.98 (≈ 2.46 µM) | 0.24 (≈ 0.602 µM) | 0.24 (≈ 0.602 µM) | 0.98 (≈ 2.46 µM) | 0.12 (≈ 0.301 µM) |  | Cc1cc(C)n(-c2ccc(S(=O)(=O)Nc3onc(C)c3C)cc2)c(=O)c1C#N | 20.9 | 21.4 | 19.5 | 23.1 | 22.9 | 21.4 | 23.8 | 20.3 | 25.3 | 
3.9 (≈ 9.21 µM) | 3.9 (≈ 9.21 µM) | 0.49 (≈ 1.16 µM) | 0.03 (≈ 0.0708 µM) | 0.12 (≈ 0.283 µM) | 0.03 (≈ 0.0708 µM) | 0.49 (≈ 1.16 µM) | 0.12 (≈ 0.283 µM) | 0.06 (≈ 0.142 µM) |  | Cc1noc(NS(=O)(=O)c2ccc(NC(=O)/C(C#N)=C/c3cccnc3)cc2)c1C | 23.7 | 22.3 | 19.3 | 25.6 | 23.4 | 24.2 | 24.6 | 18.7 | 26.2 | 
3.9 (≈ 7.25 µM) | 1.95 (≈ 3.62 µM) | 0.49 (≈ 0.911 µM) | 0.12 (≈ 0.223 µM) | 0.98 (≈ 1.82 µM) | 0.24 (≈ 0.446 µM) | 0.98 (≈ 1.82 µM) | 0.24 (≈ 0.446 µM) | 0.49 (≈ 0.911 µM) |  | Cc1noc(NS(=O)(=O)c2ccc(-n3c(S)c(C#N)c(-c4ccc(Cl)cc4)c(C#N)c3=O)cc2)c1C | 20.6 | 20.2 | 19.3 | 22.8 | 21.6 | 23.2 | 22.3 | 20.2 | 24.4 | 
7.81 (≈ 18.5 µM) | 7.81 (≈ 18.5 µM) | 3.9 (≈ 9.23 µM) | 1.95 (≈ 4.62 µM) | 1.95 (≈ 4.62 µM) | 0.98 (≈ 2.32 µM) | 15.6 (≈ 37 µM) | 0.49 (≈ 1.16 µM) | 7.81 (≈ 18.5 µM) |  | Cc1noc(NS(=O)(=O)c2ccc(NC(=O)/C(C#N)=C/c3ccccc3)cc2)c1C | 20.6 | 19.1 | 18 | 20.9 | 17.1 | 21.9 | 18.4 | 18.8 | 20.3 | 
7.81 (≈ 15.5 µM) | 3.9 (≈ 7.73 µM) | 1.95 (≈ 3.86 µM) | 0.24 (≈ 0.476 µM) | 3.9 (≈ 7.73 µM) | 0.49 (≈ 0.971 µM) | 0.98 (≈ 1.94 µM) | 0.98 (≈ 1.94 µM) | 0.98 (≈ 1.94 µM) |  | Cc1noc(NS(=O)(=O)c2ccc(-n3c(S)c(C#N)c(-c4cccnc4)c(C#N)c3=O)cc2)c1C | 19.2 | 20 | 17.6 | 22 | 21.2 | 21 | 21.3 | 19.2 | 22.6 | 
500 (≈ 1330 µM) | 15.6 (≈ 41.5 µM) | 31.2 (≈ 83 µM) | 7.81 (≈ 20.7 µM) | 125 (≈ 332 µM) | 7.81 (≈ 20.7 µM) | 7.81 (≈ 20.7 µM) | 125 (≈ 332 µM) | 7.81 (≈ 20.7 µM) |  | Cc1noc(NS(=O)(=O)c2ccc(NC(=O)c3cn[nH]c3N)cc2)c1C | 13 | 16.1 | 11 | 18.9 | 18.6 | 14.6 | 17.8 | 17.2 | 18 | 
